# hIAP block: blocks human intestinal alkaline phosphatase; P09923; purified IAP, CDP-Star luminescence, 30 min; inhibition, % at 10 µM; actives 0.12% (n = 330,000); AID 2544;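 active = inhibition reaching a set limit with compound at 10 µM in the primary screen, cut at about 35% in these data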;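 note: plate controls were DMSO wells with enzyme for no effect and no-enzyme buffer wells for full effect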
# Target sequence (P09923 whole entry, looked up): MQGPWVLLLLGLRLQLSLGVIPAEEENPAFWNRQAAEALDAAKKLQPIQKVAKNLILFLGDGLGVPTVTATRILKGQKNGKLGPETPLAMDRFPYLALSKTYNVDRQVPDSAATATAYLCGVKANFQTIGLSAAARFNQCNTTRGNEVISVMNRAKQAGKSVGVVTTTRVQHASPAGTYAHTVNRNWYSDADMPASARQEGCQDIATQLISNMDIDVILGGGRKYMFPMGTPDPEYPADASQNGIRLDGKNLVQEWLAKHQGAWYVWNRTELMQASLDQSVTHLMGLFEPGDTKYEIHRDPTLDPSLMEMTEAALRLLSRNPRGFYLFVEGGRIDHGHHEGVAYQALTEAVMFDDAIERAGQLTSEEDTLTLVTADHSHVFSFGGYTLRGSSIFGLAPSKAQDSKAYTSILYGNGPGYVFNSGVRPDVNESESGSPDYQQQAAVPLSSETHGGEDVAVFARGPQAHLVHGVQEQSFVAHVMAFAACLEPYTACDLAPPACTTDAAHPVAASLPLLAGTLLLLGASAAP
# mIAP inh: mouse IAP inhibition; purified mouse IAP, CDP-Star luminescence, 30 min; inhibition, % at 10 µM; actives 0.2% (n = 330,000);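 active = inhibition of at least 40% at 10 µM in the primary screen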;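 note: plate controls were DMSO with enzyme for no effect and no enzyme wells for full effect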
# hIAP act: increases human intestinal alkaline phosphatase activity; purified human IAP, CDP-Star luminescence, 30 min; stronger effect = higher value; 1 = vehicle-only enzyme, 0 = enzyme-free background; actives 0.16% (n = 330,000); AID 2524; activation factor at 10 µM;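 active = activation factor of the enzyme at least 2-fold when tested at 20 µM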
# bIAP act: intestinal alkaline phosphatase (bovine) activation | purified bovine IAP, CDP-star luminescence, 30 min; stronger effect = higher value; fold of DMSO-control signal, blank-subtracted | activation factor at 20 µM | actives 0.17% (n = 200,000) | AID 1016;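 active = activation factor of 2 or more at 20 µM, a signal rise over negative controls twice the positive control's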
# mIAP act: increases mouse intestinal alkaline phosphatase activity | AID 2805 | muIAP, CDP-Star luminescence, 30 min; stronger effect = higher value; 1 = vehicle-only enzyme signal, 0 = enzyme-free wells | actives 0.24% (n = 330,000) | activation factor at 10 µM;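 active = activation factor of at least 2 at 20 µM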
#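 Assay system: mouse IAP enzyme; Reagent: CDP-Star chemiluminescent phosphatase substrate; Compound: DMSO-dissolved test compounds; Incubation: 30 min, room temperature; Technique: luminescence from enzymatic CDP-Star hydrolysis; Controls: DMSO-only wells and no-enzyme negative control.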
# bIAP inhibitor: intestinal alkaline phosphatase (bovine) inhibition. purified bovine IAP, CDP-star luminescence, 30 min. inhibition, % at 20 µM. 190,000 tested, under 10 active;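 active = over 50% inhibition of intestinal alkaline phosphatase at 20 µM in the single-dose screen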
#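 System: Purified bovine intestinal alkaline phosphatase (IAP) enzyme | Input: IAP diluted 1/65,000,000 in the well | Also added: CDP-star chemiluminescent phosphatase substrate, 30 µM final | Dosing: 20 µM single dose | Times: Enzyme reaction for 30 min at room temperature | Detection: Luminescence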
# Active calls of the source: *; nt = no result given. An excerpt weighted towards active compounds, which were near 0.72% of everything screened.
SMILES,hIAP block,mIAP inh,hIAP act,bIAP act,mIAP act,bIAP inhibitor
Cc1c(Cl)cccc1NC(=O)CCC(=O)N/N=C/c1ccc[nH]1,1,51*,0.99,0.9,0.49,5
O=S(=O)(CCc1ccncc1)c1ccc(Cl)cc1,-28,-3,1.3,nt,1,nt
CCc1ccccc1NC(=O)CN(c1ccc(OC)cc1OC)S(=O)(=O)c1ccccc1,-19,2,1.2,nt,0.98,nt
CCOC(=O)c1sc(NC(=O)Nc2ccccc2Cl)cc1C,3,-221,0.97,1,3.2*,4
CCN(CC(=O)NCc1ccc(F)cc1)Cc1nc2ccccc2c(=O)[nH]1,-5,-15,1,2*,1.2,-100
Cc1ccc(Cl)cc1-n1ncc2c(NNC(=O)c3ccco3)ncnc21,-140,7,2.4*,1.4,0.93,-37
O=C(Nc1cccc(Cl)c1)c1cc(N=Nc2ccc([N+](=O)[O-])cc2Cl)ccc1O,38*,26,0.61,nt,0.74,nt
COc1ccc(OCC(=O)NNC(=O)c2nn(C)c(=O)c3ccccc23)cc1,-22,9,1.2,1.1,0.91,-6
O=C(N/N=C/c1cc(Br)cc(Br)c1O)c1cccc(S(=O)(=O)N2CCOCC2)c1,-47,41*,1.5,nt,0.59,nt
Cc1ccc(NC(=O)Nc2ccc(F)c(Cl)c2)cc1,-14,-188,1.1,0.7,2.9*,31
Cc1nc2cc(NC(=O)Nc3ccc(Br)cc3)ccc2o1,-12,-104,1.1,1.1,2*,-13
CC(C)(C)OC(=O)[C@H](Cc1ccccc1)NC(=O)c1nc[nH]c1C(=O)N1CCN(C(=O)OC(C)(C)C)CC1,-36,41*,1.4,nt,0.59,nt
C/C=C(\C)C(=O)NCCN1C2=NC[C@@H](Cc3ccccc3)N2C[C@@H]1Cc1ccc(OC)cc1,12,-8,0.89,nt,1.1,nt
Cc1ccccc1NC1=NC2(CCCC2)N=C(N)N1,2,3,0.98,1.1,0.97,-6
Cc1ccc2c(C)c(C(=O)NCc3ccc(S(N)(=O)=O)cc3)oc2c1,7,6,0.93,1.1,0.94,-13
O=C(Nc1cccc(Cl)c1)NC1CC2CCC(C1)N2Cc1ccco1 (stereo unspecified),-15,-15,1.2,1,1.1,-2
COc1ccc(OCC(=O)N2CCN(C(=O)COc3ccc(Br)cc3)CC2)cc1,11,74*,0.89,1,0.26,5
S=C(NCc1ccc2c(c1)OCO2)Nc1ccc(-c2nc3ccccc3[nH]2)cc1,-20,-131,1.2,0.9,2.3*,7
Cc1cccc(C(C)C)c1NC(=O)COC(=O)Cc1ccsc1,12,1,0.88,4.1*,0.99,-307
CCN(CC)CCCNC(=O)CNC(=S)N(CCCN1CCOCC1)Cc1cccs1,-14,-6,1.1,2.1*,1.1,-112
Cc1cccc(C)c1NC(=O)C1CCCN1S(=O)(=O)c1ccccc1 (stereo unspecified),10,-2,0.9,nt,1,nt
COC(=O)c1ccc(NC(=S)NC2CCc3ccccc32)cc1 (stereo unspecified),-4,-190,1,1,2.9*,-1
Cc1ccc(NC(=O)CN(c2ccc(Cl)cc2)S(=O)(=O)c2cc([N+](=O)[O-])ccc2Cl)c(C)c1,7,2,0.93,1.1,0.98,-6
CC(=O)Nc1nc(-c2cccc3ccccc23)cs1,-14,7,1.1,nt,0.93,nt
O=C(/C=C/c1ccco1)N(c1ccccn1)c1ccccn1,-5,45*,1.1,1,0.55,-1
SMILES,hIAP block,mIAP inh,hIAP act,bIAP act,mIAP act,bIAP inhibitor
CCSC(=O)N(CC)CC(=O)Nc1c(CC)cccc1CC,-8,-5,1.1,0.9,1.1,10
Oc1ccccc1/C=N/Nc1cccc2cccnc12,1,18,0.99,2.7*,0.82,-173
CC(NC(=O)c1cccc(S(=O)(=O)N2CCN(C)CC2)c1)c1ccc(Cl)cc1Cl (stereo unspecified),-8,3,1.1,nt,0.97,nt
COc1ccc(C2(C(=O)Nc3ccc(C)cc3)CCOCC2)cc1,4,-1,0.96,1,1,1
O=S(=O)(c1ccc(NC(=S)NCCC(c2ccccc2)c2ccccc2)cc1)N1CCOCC1,7,-107,0.93,0.9,2.1*,6
CCCCCOc1ccc(CSCCNC(=S)Nc2ccccc2)cc1,-69,-147,1.7,1.1,2.5*,-6
Cc1ccc(/C=C2\SC(=S)N(CC3CCCO3)C2=O)o1 (stereo unspecified),-19,17,1.2,nt,0.83,nt
CC(=O)Nc1cccc(NC(=O)COC(=O)CO/N=C(\C)c2ccc3c(c2)OCO3)c1,2,-2,0.98,nt,1,nt
O=C(O)CNC(=O)c1ccccc1F,6,5,0.94,0.9,0.95,6
COc1cccc(-c2cnc(NCc3cc(Cl)ccc3O)n2C)c1,21,4,0.79,2.2*,0.96,-117
CCOC(=O)C1(CCCc2ccccc2)CCN(C(=O)Cn2nc(C)nc2C)CC1,15,-1,0.85,nt,1,nt
CC(=O)N(C)c1cccc(-c2ccc3nnc(C)n3n2)c1,-14,-4,1.1,nt,1,nt
O=C(COc1ccc(F)cc1)NCCNC(=O)COc1ccc(F)cc1,-19,-5,1.2,nt,1.1,nt
COc1ccc(N(C(=O)C2CSC(=O)C2)C(C(=O)NC(C)(C)C)c2ccncc2)cc1 (stereo unspecified),-15,-2,1.1,0.9,1,13
O=C(NC(Nc1ccc(F)cc1)(C(F)(F)F)C(F)(F)F)c1cccnc1,-5,-5,1,2*,1,-96
C/C(CC(=O)NC(C)C)=N\NC(=O)COc1cc(C)c(Br)cc1Br,6,-2,0.94,2.6*,1,-159
CCCCNC(=S)Nc1ccc(C(F)(F)F)cc1,-10,-121,1.1,1.3,2.2*,-29
O=C(Nc1ccc(C(F)(F)F)cc1)N1CCN(c2ccnc3cc(Cl)ccc23)CC1,16,-2,0.84,nt,1,nt
CCC(C(=O)Nc1cccnc1Cl)c1ccccc1 (stereo unspecified),6,9,0.94,nt,0.91,nt
COc1ccc(C2Nc3ccc4ccccc4c3-c3c2c(=O)oc2ccccc32)cc1 (stereo unspecified),-14,-8,1.1,3.5*,1.1,-248
S=C(NCc1ccc(Cl)cc1)Nc1ccccc1,8,-31,0.92,1.1,1.3,-8
O=C(Nc1ccc(Cl)c(S(=O)(=O)N2CCCCC2)c1)c1ccco1,14,11,0.85,nt,0.89,nt
O=C(NC1CCCCC1)c1ccc(-c2cccc([N+](=O)[O-])c2)o1,7,-2,0.93,nt,1,nt
CCCCNC(=O)NNC(=O)c1ccco1,-5,-7,1.1,1.1,1.1,-9
O=C(NCCCc1ccccc1)Nc1ccccc1,-1,-35,1,1,1.3,2
